Entries after “also recorded” stand apart in the source; their conditions may differ. Like-named read-outs stand apart in the source and are kept apart here. Marks after values point to notes of the source that are not given here.
Legend:
[1] = tested on: IFN‐α signaling (JAK1/TYK2 kinase dimer); assay: In vitro whole blood inhibition of IFN-α signaling; type: cell-based; settings: read-out: unbound IC50 (IC50,u) of IFN‐α signaling; IC50,u = IC50 × [fu / (blood/plasma ratio)]
[2] = Phase 1 hepatic impairment study; type: in vivo, human; settings: for MRAUCinf (ratio of metabolite to abrocitinib for AUCinf) / tmax / AUCinf / AUClast / Cmax / AUC(0-inf) / AUC(0-t): single 200-mg oral dose of abrocitinib; for MRAUCinf (ratio of metabolite to abrocitinib for AUCinf) / AUCinf / AUClast / Cmax / AUC(0-inf) / AUC(0-t): geometric mean (geometric %CV); for tmax: median (range); for AUC(0-inf): AUCinf; for AUC(0-t): AUClast
[3] = tested on: JAK2; settings: metabolites; ref data on file; cited from earlier work
[4] = tested on: JAK3; settings: metabolites; ref data on file; cited from earlier work
[5] = tested on: tyrosine kinase 2 (TYK2); settings: metabolites; ref data on file; cited from earlier work
[6] = tested on: JAK1; settings: ref data on file; cited from earlier work
[7] = single oral dose 200-mg abrocitinib/80 μg (500 nCi) [14C]; ref data on file; cited from earlier work
[8] = target: IFN‐α signaling (JAK1/TYK2 kinase dimer); settings: read-out: In vitro whole blood IFN‐α IC50, ref data on file; cited from earlier work
[9] = ref data on file; cited from earlier work
[10] = ref data on file; cited from earlier work; remark: listed apart in the source
[11] = Phase 1 hepatic impairment study; type: in vivo, human
How it was run: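 Single oral dose after an overnight fast, 8 subjects per hepatic function group. Adverse events, vital signs, physical exams, 12-lead ECGs and safety laboratory tests were assessed up to 72 h post-dose. Treatment-emergent events were scored for incidence, severity and causality. Clinically significant lab abnormalities or ongoing events were followed up by telephone or onsite visit at 28–35 days.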

[12] = ref data on file; cited from earlier work; remark: listed apart in the source
[13] = cited from earlier work
[14] = once daily 100 mg or 200 mg; cited from earlier work
[15] = up to 800-mg single dose, repeated total daily doses up to 400 mg; cited from earlier work
[16] = mild hepatic impairment compared to normal hepatic function
[17] = mild hepatic impairment, plasma
[18] = moderate hepatic impairment compared to normal hepatic function
[19] = moderate hepatic impairment, plasma
[20] = normal hepatic function, plasma
[21] = human, plasma, po, 200 mg, mild hepatic impairment
[22] = human, plasma, po, 200 mg, moderate hepatic impairment
[23] = human, plasma, po, 200 mg, normal hepatic function

## C[C@H](O)CS(=O)(=O)NC1CC(N(C)c2ncnc3[nH]ccc23)C1 (stereo partly drawn) [M2]
[1]
  IC50: 0.0506 µM
[2]; [16]
  unadjusted geometric mean ratio for MRAUCinf: 0.680
[2]; mild hepatic impairment
  MRAUCinf (ratio of metabolite to abrocitinib for AUCinf): 0.15 (25)
  tmax: 2.50 (1.00‐4.00) h
[2]; [17]
  AUCinf: 1178 (22) ng • h/mL
  AUClast: 1081 (25) ng • h/mL
  Cmax: 139.9 (29) ng/mL
[2]; [18]
  unadjusted geometric mean ratio for MRAUCinf: 0.655
[2]; moderate hepatic impairment
  MRAUCinf (ratio of metabolite to abrocitinib for AUCinf): 0.15 (78)
  tmax: 2.00 (2.00‐4.00) h
[2]; [19]
  AUCinf: 1309 (38) ng • h/mL
  AUClast: 1192 (43) ng • h/mL
  Cmax: 119.2 (43) ng/mL
[2]; normal hepatic function
  MRAUCinf (ratio of metabolite to abrocitinib for AUCinf): 0.22 (56) ^b
  tmax: 2.00 (1.00‐3.00) h
[2]; [20]
  AUCinf: 1519 (36) ^b ng • h/mL
  AUClast: 1395 (35) ng • h/mL
  Cmax: 253.1 (40) ng/mL
[3]
  JAK1 enzyme kinase selectivity over JAK2: 49 fold
[4]
  JAK1 enzyme kinase selectivity over JAK3: > 559 fold
[5]
  JAK1 enzyme kinase selectivity over TYK2: 68 fold
[6]
  pharmacological activity of metabolite: active metabolites
[7]
  share of circulating species: 12%
[8]
  IC50: 0.0905 µM
[9]
  fraction unbound in plasma (fu): 0.71
[10]
  blood/plasma ratio: 1.27

## CN(c1ncnc2[nH]ccc12)C1CC(NS(=O)(=O)CCCO)C1 (stereo not drawn) [M1]
[1]
  IC50: 0.165 µM
[2]; [16]
  unadjusted geometric mean ratio for MRAUCinf: 0.239
[2]; mild hepatic impairment
  MRAUCinf (ratio of metabolite to abrocitinib for AUCinf): 0.05 (54)
  tmax: 1.50 (1.00‐4.00) h
[2]; [17]
  AUCinf: 357.6 (49) ng • h/mL
  AUClast: 338.1 (52) ng • h/mL
  Cmax: 56.3 (54) ng/mL
[2]; [18]
  unadjusted geometric mean ratio for MRAUCinf: 0.320
[2]; moderate hepatic impairment
  MRAUCinf (ratio of metabolite to abrocitinib for AUCinf): 0.06 (111)
  tmax: 2.00 (1.00‐3.00) h
[2]; [19]
  AUCinf: 552.7 (51) ng • h/mL
  AUClast: 534.9 (52) ng • h/mL
  Cmax: 68.9 (57) ng/mL
[2]; normal hepatic function
  MRAUCinf (ratio of metabolite to abrocitinib for AUCinf): 0.19 (100)
  tmax: 2.00 (1.00‐3.00) h
[2]; [20]
  AUCinf: 1120 (28) ng • h/mL
  AUClast: 1102 (29) ng • h/mL
  Cmax: 241.5 (50) ng/mL
[3]
  JAK1 enzyme kinase selectivity over JAK2: approximately 26 fold
[4]
  JAK1 enzyme kinase selectivity over JAK3: > 230 fold
[5]
  JAK1 enzyme kinase selectivity over TYK2: ~74 fold
[6]
  pharmacological activity of metabolite: active metabolites
[7]
  share of circulating species: 11%
[8]
  IC50: 0.296 µM
[9]
  fraction unbound in plasma (fu): 0.63
[10]
  blood/plasma ratio: 1.13

## CCCS(=O)(=O)N[C@H]1C[C@@H](N(C)c2ncnc3[nH]ccc23)C1 [abrocitinib, N‐{cis‐3‐[Methyl(7H‐pyrrolo[2,3‐d]pyrimidin‐4‐yl)amino]cyclobutyl}propane‐1‐sulfo namide]
[2]; [21]
  AUC(0-inf): 7.45 µg·h/mL
  AUC(0-t): 7.43 µg·h/mL
[2]; [22]
  AUC(0-inf): 8.6 µg·h/mL
  AUC(0-t): 8.55 µg·h/mL
[2]; [23]
  AUC(0-inf): 5.59 µg·h/mL
  AUC(0-t): 5.55 µg·h/mL
[2]; human, plasma, po, 200 mg, Cmax, mild hepatic impairment
  Cmax: 1.28 µg/mL
[2]; human, plasma, po, 200 mg, Cmax, moderate hepatic impairment
  Cmax: 1.43 µg/mL
[2]; human, plasma, po, 200 mg, Cmax, normal hepatic function
  Cmax: 1.35 µg/mL
[2]; human, plasma, po, 200 mg, tmax, mild hepatic impairment
  tmax: 2 h
[2]; human, plasma, po, 200 mg, tmax, moderate hepatic impairment
  tmax: 1 h
[2]; human, plasma, po, 200 mg, tmax, normal hepatic function
  tmax: 2 h
[2]; [16]
  increase in AUCinf: ≈ 33.3%
[2]; mild or moderate hepatic impairment
  effect of hepatic impairment on PK and safety: no clinically relevant effect
[2]; [18]
  increase in AUCinf: ~54.0%
[11]; mild hepatic impairment
  subjects with laboratory abnormality leukocyte esterase (≥1): 4 subjects
[11]; mild hepatic impairment (25%)
  subjects reporting diarrhea: 2 subjects
  subjects reporting headache: 2 subjects
[11]; mild hepatic impairment (N = 8)
  subjects with treatment-emergent adverse events: 3 subjects
[11]; moderate hepatic impairment
  subjects with laboratory abnormality leukocyte esterase (≥1): 5 subjects
[11]; moderate hepatic impairment (N = 8)
  subjects reporting adverse events: No subjects
[11]; normal hepatic function
  subjects with laboratory abnormality leukocyte esterase (≥1): 1 subject
[11]; single 200-mg oral dose, all 3 hepatic function groups
  safety and tolerability: generally safe and well tolerated
[12]
  absolute oral bioavailability: 60%
  fraction absorbed: 91%
[13]; healthy subjects, suspension, doses of 3 to 200 mg
  median tmax: < 1 h
[13]; multiple dose, total daily dose 30 mg up to 400 mg
  increases in Cmax and AUCτ with increasing dose: greater than proportional
[13]; single doses 400 and 800 mg
  increases in AUCinf, dose proportionality: greater than dose proportional
[13]; single-dose range 3 to 800 mg
  Cmax dose proportionality: increased proportionally with dose
[7]
  share of circulating species: 26%
[14]
  efficacy and tolerability in moderate to severe atopic dermatitis: effective and well tolerated; also recorded: safe and efficacious
[15]
  safety and tolerability of higher doses: safe and well tolerated

Reference: paper PMC8518898 (Journal of Clinical Pharmacology, 2021)
